Assay: CT900 plasma pharmacokinetics, noncompartmental analysis
Type: in vivo, human
Settings: Cycle 1 Day 1; for AUC(0-t) / Cmax / clearance / Tmax / Vd: human, plasma, iv
In short: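 Test compound was given intravenously, weekly (1–6 mg/m2) or every 2 weeks (2–12 mg/m2). Plasma concentration–time data were analysed noncompartmentally for AUClast, AUC∞, AUC0–24, Cmax, Tmax, t1/2, λz, clearance and Vss. Summaries are geometric mean with CV%, arithmetic mean and median.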

C#CCN(c1ccc(C(=O)N[C@@H](CCC(=O)N[C@H](CCC(=O)O)C(=O)O)C(=O)O)cc1)[C@H]1CCc2cc3nc(CO)[nH]c(=O)c3cc21 [CT900, N-[4-[2-propyn-1-yl[(6S)-4,6,7,8-tetrahydro-2-(hydroxymethyl)-4-oxo-3H-cyclopenta [g]quinazolin-6-yl]amino]benzoyl]-l-gamma-glutamyl-D-glutamic acid]
HL Lambda_z (1 mg/m^2 i.v., Geometric Mean, N 3): 6.1 h | HL Lambda_z (1 mg/m^2 i.v., Mean, N 3): 6.7 h | HL Lambda_z (1 mg/m^2 i.v., Median, N 3): 7.5 h | HL Lambda_z (1 mg/m^2 i.v., Range, N 3): 3.2 to 9.4 h | HL Lambda_z (2 mg/m^2 i.v., Geometric Mean, N 4): 11.8 h | HL Lambda_z (2 mg/m^2 i.v., Mean, N 4): 12.6 h | HL Lambda_z (2 mg/m^2 i.v., Median, N 4): 11.3 h | HL Lambda_z (2 mg/m^2 i.v., Range, N 4): 7.5 to 20.0 h | HL Lambda_z (6 mg/m^2 i.v., Mean, N 1): 19.9 h | HL Lambda_z (12 mg/m^2 i.v., Geometric Mean, N 5): 28.1 h | HL Lambda_z (12 mg/m^2 i.v., Mean, N 5): 28.7 h | HL Lambda_z (12 mg/m^2 i.v., Median, N 5): 26.5 h | HL Lambda_z (12 mg/m^2 i.v., Range, N 5): 23.0 to 41.0 h | AUC(0-t) (1 mg/m2, AUC0-24, 1 mg/m^2 i.v., Mean, N 3): 1650 ng·h/mL | AUC(0-t) (1 mg/m2, AUC0-24, 1 mg/m^2 i.v., Median, N 3): 1620 ng·h/mL | AUC(0-t) (1 mg/m2, AUC0-24, 1 mg/m^2 i.v., Range, N 3): 1020 to 2330 ng·h/mL | AUC(0-t) (1 mg/m2, AUClast, 1 mg/m^2 i.v., Mean, N 3): 1650 ng·h/mL | AUC(0-t) (1 mg/m2, AUClast, 1 mg/m^2 i.v., Median, N 3): 1620 ng·h/mL | AUC(0-t) (1 mg/m2, AUClast, 1 mg/m^2 i.v., Range, N 3): 1020 to 2330 ng·h/mL | Cmax (1 mg/m2, C max, 1 mg/m^2 i.v., Mean, N 3): 402 ng/mL | Cmax (1 mg/m2, C max, 1 mg/m^2 i.v., Median, N 3): 401 ng/mL | Cmax (1 mg/m2, C max, 1 mg/m^2 i.v., Range, N 3): 374 to 432 ng/mL | clearance (1 mg/m2, Cl, 1 mg/m^2 i.v., Mean, N 3): 20.3 mL/min | clearance (1 mg/m2, Cl, 1 mg/m^2 i.v., Median, N 3): 20.8 mL/min | clearance (1 mg/m2, Cl, 1 mg/m^2 i.v., Range, N 3): 10.4 to 29.7 mL/min | Tmax (1 mg/m2, T max, 1 mg/m^2 i.v., Mean, N 3): 1 h | Tmax (1 mg/m2, T max, 1 mg/m^2 i.v., Median, N 3): 1 h | Tmax (1 mg/m2, T max, 1 mg/m^2 i.v., Range, N 3): 1 h | Vd (1 mg/m2, Vss, 1 mg/m^2 i.v., Mean, N 3): 7.59 L | Vd (1 mg/m2, Vss, 1 mg/m^2 i.v., Median, N 3): 6.75 L | Vd (1 mg/m2, Vss, 1 mg/m^2 i.v., Range, N 3): 6.71 to 9.32 L | AUC(0-t) (2 mg/m2, AUC0-24, 2 mg/m^2 i.v., Mean, N 4): 4890 ng·h/mL | AUC(0-t) (2 mg/m2, AUC0-24, 2 mg/m^2 i.v., Median, N 4): 4730 ng·h/mL | AUC(0-t) (2 mg/m2, AUC0-24, 2 mg/m^2 i.v., Range, N 4): 2520 to 7590 ng·h/mL | AUC(0-t) (2 mg/m2, AUClast, 2 mg/m^2 i.v., Mean, N 4): 6860 ng·h/mL | AUC(0-t) (2 mg/m2, AUClast, 2 mg/m^2 i.v., Median, N 4): 6050 ng·h/mL | AUC(0-t) (2 mg/m2, AUClast, 2 mg/m^2 i.v., Range, N 4): 2520 to 12800 ng·h/mL | Cmax (2 mg/m2, C max, 2 mg/m^2 i.v., Mean, N 4): 746 ng/mL | Cmax (2 mg/m2, C max, 2 mg/m^2 i.v., Median, N 4): 759 ng/mL | Cmax (2 mg/m2, C max, 2 mg/m^2 i.v., Range, N 4): 613 to 855 ng/mL | clearance (2 mg/m2, Cl, 2 mg/m^2 i.v., Mean, N 4): 11.2 mL/min | clearance (2 mg/m2, Cl, 2 mg/m^2 i.v., Median, N 4): 8.72 mL/min | clearance (2 mg/m2, Cl, 2 mg/m^2 i.v., Range, N 4): 4.07 to 23.4 mL/min | Tmax (2 mg/m2, T max, 2 mg/m^2 i.v., Mean, N 4): 0.9 h | Tmax (2 mg/m2, T max, 2 mg/m^2 i.v., Median, N 4): 1 h | Tmax (2 mg/m2, T max, 2 mg/m^2 i.v., Range, N 4): 0.5 to 1.1 h | Vd (2 mg/m2, Vss, 2 mg/m^2 i.v., Mean, N 4): 8.52 L | Vd (2 mg/m2, Vss, 2 mg/m^2 i.v., Median, N 4): 7.41 L | Vd (2 mg/m2, Vss, 2 mg/m^2 i.v., Range, N 4): 6.53 to 12.7 L | AUC(0-t) (6 mg/m2, AUC0-24, 6 mg/m^2 i.v., Mean, N 1): 15100 ng·h/mL | AUC(0-t) (6 mg/m2, AUClast, 6 mg/m^2 i.v., Mean, N 1): 25600 ng·h/mL | Cmax (6 mg/m2, C max, 6 mg/m^2 i.v., Mean, N 1): 2030 ng/mL | clearance (6 mg/m2, Cl, 6 mg/m^2 i.v., Mean, N 1): 7.67 mL/min | Tmax (6 mg/m2, T max, 6 mg/m^2 i.v., Mean, N 1): 1 h | Vd (6 mg/m2, Vss, 6 mg/m^2 i.v., Mean, N 1): 12 L | AUC(0-t) (12 mg/m2, AUC0-24, 12 mg/m^2 i.v., Geometric Mean, N 5): 46900 ng·h/mL | AUC(0-t) (12 mg/m2, AUC0-24, 12 mg/m^2 i.v., Mean, N 5): 47200 ng·h/mL | AUC(0-t) (12 mg/m2, AUC0-24, 12 mg/m^2 i.v., Median, N 5): 45400 ng·h/mL | AUC(0-t) (12 mg/m2, AUC0-24, 12 mg/m^2 i.v., Range, N 5): 42300 to 58600 ng·h/mL | AUC(0-t) (12 mg/m2, AUClast, 12 mg/m^2 i.v., Geometric Mean, N 5): 85900 ng·h/mL | AUC(0-t) (12 mg/m2, AUClast, 12 mg/m^2 i.v., Mean, N 5): 87600 ng·h/mL | AUC(0-t) (12 mg/m2, AUClast, 12 mg/m^2 i.v., Median, N 5): 83500 ng·h/mL | AUC(0-t) (12 mg/m2, AUClast, 12 mg/m^2 i.v., Range, N 5): 68700 to 123000 ng·h/mL | Cmax (12 mg/m2, C max, 12 mg/m^2 i.v., Geometric Mean, N 5): 5100 ng/mL | Cmax (12 mg/m2, C max, 12 mg/m^2 i.v., Mean, N 5): 5130 ng/mL | Cmax (12 mg/m2, C max, 12 mg/m^2 i.v., Median, N 5): 4830 ng/mL | Cmax (12 mg/m2, C max, 12 mg/m^2 i.v., Range, N 5): 4460 to 6010 ng/mL | clearance (12 mg/m2, Cl, 12 mg/m^2 i.v., Geometric Mean, N 5): 3.45 mL/min | clearance (12 mg/m2, Cl, 12 mg/m^2 i.v., Mean, N 5): 3.6 mL/min | clearance (12 mg/m2, Cl, 12 mg/m^2 i.v., Median, N 5): 3.68 mL/min | clearance (12 mg/m2, Cl, 12 mg/m^2 i.v., Range, N 5): 2.1 to 5.05 mL/min | Tmax (12 mg/m2, T max, 12 mg/m^2 i.v., Geometric Mean, N 5): 1 h | Tmax (12 mg/m2, T max, 12 mg/m^2 i.v., Mean, N 5): 1 h | Tmax (12 mg/m2, T max, 12 mg/m^2 i.v., Median, N 5): 1 h | Tmax (12 mg/m2, T max, 12 mg/m^2 i.v., Range, N 5): 1 h | Vd (12 mg/m2, Vss, 12 mg/m^2 i.v., Geometric Mean, N 5): 7.59 L | Vd (12 mg/m2, Vss, 12 mg/m^2 i.v., Mean, N 5): 7.62 L | Vd (12 mg/m2, Vss, 12 mg/m^2 i.v., Median, N 5): 7.33 L | Vd (12 mg/m2, Vss, 12 mg/m^2 i.v., Range, N 5): 6.99 to 9.06 L
